Consider 30 compounds from PubChem BioAssay.

Assay [1] is described as follows: thallium flux activation in parental CHO cells, counter-screen for KCNQ1 potentiator project (AID 493006;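 active = duplicate-averaged activation above buffer control mean plus 5 SD of those controls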;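 as to activation: fluorescence ratio of max minus min over baseline after K+ and Tl+ depolarization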). To be noted: parental CHO-K1 cells, FluxOR thallium flux, at 10 µM; active compounds read high. The procedure, abridged:
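Material: parental CHO-K1 cells, FluxOR dye-loaded; Also added: Potassium/thallium depolarization pulse; Schedule: overnight 37 °C plating, 90 min dye, 20 min dark compound; Signal: kinetic FluxOR fluorescence, 10 s baseline, 110 s after stimulus.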
In general terms: The purpose of a counterscreen is to sort out artefacts and off-target activity.

The target of assay [2] is Potassium voltage-gated channel subfamily KQT member 1 (Homo sapiens) (UniProt P51787). Put plainly: KCNQ1 potassium channel potentiators, confirmation, FluxOR thallium flux, CHO cells, duplicates (AID 493007;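 active = potentiation averaged over duplicate wells exceeding buffer-only control mean by more than 3 SD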;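 as to outcome: cells depolarized by a potassium plus thallium sulfate stimulus after compound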). To be noted: KCNQ1 cell line, FluxOR thallium flux fluorescence, at 10 µM; active compounds read high, % of reference activator effect, buffer zero. The procedure, abridged:
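System: KCNQ1-expressing CHO cell line; technique: kinetic thallium influx fluorescence with FluxOR dye, 10 s baseline, 110 s post-stimulus; timing: dye 90 min then compound 20 min, both at room temperature; controls: buffer-only wells as 0% and R-L3 activator as 100%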

The target of assay [3] is Potassium voltage-gated channel subfamily KQT member 2 (Rattus norvegicus) (UniProt O88943). The assay can be described thus: rat KCNQ2 channel potentiation, selectivity assay for KCNQ1 potentiator project, KCNQ2-CHO-K1 cells (AID 493009).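 Also: assay conditions were tuned for KCNQ1 rather than KCNQ2 modulators; signal is max minus min fluorescence divided by baseline after thallium stimulus.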 The conditions noted are these: FluxOR thallium flux fluorescence, at 10 µM; active compounds read high, scaled: buffer 0, activator control 100.
Potassium voltage-gated channel subfamily KQT member 2 (Rattus norvegicus), sequence (O88943 whole entry, looked up): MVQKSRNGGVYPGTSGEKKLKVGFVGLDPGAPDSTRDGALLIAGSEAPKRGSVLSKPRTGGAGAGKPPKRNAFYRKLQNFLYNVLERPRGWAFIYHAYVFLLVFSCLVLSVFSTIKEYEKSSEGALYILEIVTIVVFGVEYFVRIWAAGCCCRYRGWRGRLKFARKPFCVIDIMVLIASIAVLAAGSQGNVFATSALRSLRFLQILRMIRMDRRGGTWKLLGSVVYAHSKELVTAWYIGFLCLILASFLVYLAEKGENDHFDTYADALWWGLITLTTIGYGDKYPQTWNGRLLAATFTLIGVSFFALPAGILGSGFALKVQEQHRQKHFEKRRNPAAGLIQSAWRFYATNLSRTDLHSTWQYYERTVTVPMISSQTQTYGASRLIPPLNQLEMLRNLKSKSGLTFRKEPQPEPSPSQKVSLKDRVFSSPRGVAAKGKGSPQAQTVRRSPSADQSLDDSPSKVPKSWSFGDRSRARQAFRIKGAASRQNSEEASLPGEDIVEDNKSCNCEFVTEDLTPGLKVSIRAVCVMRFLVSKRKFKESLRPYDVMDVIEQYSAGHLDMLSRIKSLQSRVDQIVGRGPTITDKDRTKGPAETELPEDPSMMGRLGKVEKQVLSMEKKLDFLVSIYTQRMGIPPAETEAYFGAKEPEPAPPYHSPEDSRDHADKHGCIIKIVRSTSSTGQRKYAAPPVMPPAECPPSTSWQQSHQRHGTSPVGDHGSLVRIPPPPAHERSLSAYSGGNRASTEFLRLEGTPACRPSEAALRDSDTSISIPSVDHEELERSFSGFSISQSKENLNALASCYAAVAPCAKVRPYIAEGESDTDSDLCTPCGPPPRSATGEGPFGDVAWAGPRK

The target in assay [4] is Potassium voltage-gated channel subfamily KQT member 1 (Homo sapiens) (UniProt P51787). The assay can be described thus: KCNQ1 channel current potentiators, confirmation, orthogonal assay for KCNQ1 potentiator project, IonWorks patch clamp, KCNQ1-CHO cells (AID 493184;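 active = current rise at least 3 SD above the untreated control mean in each of two repeat wells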;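 as to current potentiation: percent change of the same well's current before compound addition so 0% = no change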). To be noted: automated patch clamp current, at 10 µM; active compounds read high. In a few lines: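 Test system: KCNQ1-expressing CHO cells. Medium: pH 7.4 external bath. Probe or stimulus: voltage step from -90 mV holding to +40 mV, 2,000 ms. Compound: 10 µM final, single point. Detection: automated perforated-patch electrophysiology. Read-out: percent current increase versus pre-compound level. Repeats: two replicates.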
Potassium voltage-gated channel subfamily KQT member 1 (Homo sapiens), sequence (P51787 whole entry, looked up): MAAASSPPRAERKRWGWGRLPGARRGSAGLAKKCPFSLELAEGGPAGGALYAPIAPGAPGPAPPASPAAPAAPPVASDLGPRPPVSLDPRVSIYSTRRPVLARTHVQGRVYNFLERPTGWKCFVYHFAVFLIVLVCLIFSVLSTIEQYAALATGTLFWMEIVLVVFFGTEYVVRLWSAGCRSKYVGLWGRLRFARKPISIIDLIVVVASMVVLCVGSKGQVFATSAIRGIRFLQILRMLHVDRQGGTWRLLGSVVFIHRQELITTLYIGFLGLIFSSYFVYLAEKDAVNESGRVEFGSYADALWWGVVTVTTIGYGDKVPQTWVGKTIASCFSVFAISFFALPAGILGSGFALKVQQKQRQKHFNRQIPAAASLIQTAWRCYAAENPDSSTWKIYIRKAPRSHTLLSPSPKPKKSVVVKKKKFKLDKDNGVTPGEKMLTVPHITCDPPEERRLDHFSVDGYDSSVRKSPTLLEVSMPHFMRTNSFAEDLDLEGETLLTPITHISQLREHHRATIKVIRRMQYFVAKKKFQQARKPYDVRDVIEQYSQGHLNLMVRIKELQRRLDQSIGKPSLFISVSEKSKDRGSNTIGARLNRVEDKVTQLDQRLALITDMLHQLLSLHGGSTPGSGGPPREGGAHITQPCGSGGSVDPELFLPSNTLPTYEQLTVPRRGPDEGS

Calls of active or inactive are those of the source.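 The calls were made as follows, unless noted: active = mean duplicate potentiation above the buffer control mean plus 5 SD of buffer wells; inactive = the rest.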

`S=c1nc(C2CCCCC2)[nH]c2ccccc12`: the activation in assay [1] was 138% (active). The potentiation in assay [2] is 22.5% (active); in assay [3], 160% (active). In assay [4], the outcome was inactive.
Regarding `CN(C)S(=O)(=O)c1ccc(Cl)c(NC(=O)CN2CCCCCC2)c1`, the outcome in assay [1], in assay [2], in assay [3] and in assay [4] was inactive.
For `O=C1OCCC1Sc1nc2ccccc2c(=O)n1Cc1ccc(F)cc1` (stereo not given), the activation in assay [1] is 158% (active). For the same compound, the potentiation in assay [2] is 44% (active); in assay [3], 169% (active). Further, the result in assay [4] was inactive.
Consider `COc1ccccc1CNC(=O)c1oc2ccc(S(=O)(=O)N3CCOCC3)cc2c1C`, for which the result in assay [1], in assay [2], in assay [3] and in assay [4] was inactive.
With `CCSc1nc2c(sc3ccccc32)c(=O)n1C(C)C`, the activation in assay [1] was 310% (active). Moreover, the potentiation in assay [2] was 206% (active); in assay [3], 479% (active). In addition, the result in assay [4] was inactive.
For `S=C1NC2(CCCCC2)Cc2ccccc21`, the outcome in assay [1], in assay [2], in assay [3] and in assay [4] was inactive.
For the compound `Cc1cccc(-n2c(C)cc(/C=N/NC(N)=S)c2C)c1`, the outcome in assay [1], in assay [2], in assay [3] and in assay [4] was inactive.
Consider `O=C(NC(=S)Nc1cccnc1)c1cc2ccccc2o1`, for which the activation in assay [1] is 184% (active). For the same compound, the values for the potentiation in assay [2] and in assay [3] were 35% (active) and 182% (active), respectively. In addition, the outcome in assay [4] was inactive.
Taken in the same sequence, the figures for `CC(=O)N1CCN=C1SCc1ccc(F)cc1` were 355% (active), 120% (active), 329% (active) and “inactive”.
Consider `O=C(CSc1nnc(SCc2cccc3ccccc23)s1)c1ccc2c(c1)OCO2`, for which, in assay [1], the activation is 163% (active). The result in assay [2], in assay [3] and in assay [4] was inactive.
As for `C=CCNc1nnc(SCC(=O)N2CCC(C(N)=O)CC2)s1`, the result in assay [1], in assay [2], in assay [3] and in assay [4] was inactive.
With `COc1cccc(CN(C)C(=O)c2cc(COc3ccc4ncccc4c3)on2)c1`, the result in assay [1], in assay [2], in assay [3] and in assay [4] was inactive.
Turning to `COc1cc(CNCCN2CCOCC2)ccc1OCc1ccc(Cl)cc1Cl`, the result in assay [1], in assay [2], in assay [3] and in assay [4] was inactive.
As for `CCCCNC(=S)NC(=O)c1ccc([N+](=O)[O-])cc1`, the activation in assay [1] was 168% (active). Further, the potentiation in assay [2] is 29% (active); in assay [3] it was 190% (active). The result in assay [4] was inactive.
As to `Cc1ccc(/C=N/Nc2nc(C(C)(C)C)cs2)o1`, the outcome in assay [1], in assay [2], in assay [3] and in assay [4] was inactive.
`CCOc1ccc2nc(N3C(=O)/C(=C/c4ccc(Cl)cc4)NC3=S)sc2c1`: the activation in assay [1] was 283% (active). For the same compound, the potentiation in assay [2] is 143% (active); in assay [3], 416% (active). In assay [4], the outcome was inactive.
Consider `C=CCSc1nc2sc3c(c2c(=O)n1CC)CCc1ccccc1-3`, for which the activation in assay [1] is 160% (active). Besides, the figures for the potentiation in assay [2] and in assay [3] were 91% (active) and 192% (active), respectively. Moreover, the result in assay [4] was inactive.
For `O=c1ccc(N=Nc2ccccc2)ccc1O` the same measures were 322% (active), 138% (active), 430% (active) and “inactive”.
Turning to `O=C(CSc1nc2cc(Cl)ccc2s1)c1cc2ccccc2o1`, the result in assay [1], in assay [2], in assay [3] and in assay [4] was inactive.
As for `Cc1[nH]n(-c2ccccc2)c(=O)c1N=Nc1nccs1`, the activation in assay [1] was 816% (active). For the same compound, the potentiation in assay [2] is 418% (active); in assay [3] it was 787% (active). The current potentiation in assay [4] is 20.9% (active).
Consider `CCOc1ccc(N2CC(C(=O)Nc3cc(Cl)ccc3-n3cncn3)CC2=O)cc1` (stereo not given), for which the result in assay [1], in assay [2], in assay [3] and in assay [4] was inactive.
Consider `CC1(C)CC(N2CCOCC2)=CC(=[N+]2CCOCC2)C1`, for which the result in assay [1], in assay [2], in assay [3] and in assay [4] was inactive.
With `COc1ccc(C)cc1N=Nc1ccc(O)c2ncccc12`, the outcome in assay [1], in assay [2], in assay [3] and in assay [4] was inactive.
`CCCN1CCC(NC(=S)Nc2cccc(Cl)c2Cl)CC1`: the outcome in assay [1], in assay [2], in assay [3] and in assay [4] was inactive.
In the case of `Cc1cnc(NC(=O)c2ccc(-c3nc4ccccc4s3)o2)s1`, the outcome in assay [1], in assay [2], in assay [3] and in assay [4] was inactive.
As to `COc1ccc(C(=O)O/N=C(\N)Cc2ccc(Cl)cc2Cl)cc1OC`, the result in assay [1], in assay [2], in assay [3] and in assay [4] was inactive.
As to `O=C1CC(c2ccccc2)CC(O)=C1C=Nc1ccc(O)cc1` (stereo not given), the outcome in assay [1], in assay [2], in assay [3] and in assay [4] was inactive.
In the case of `O=S(=O)(NC(=S)NC1CCCCC1)c1ccc(Cl)cc1`, the activation in assay [1] is 191% (active). The potentiation in assay [2] is 56.5% (active); in assay [3], 199% (active). Further, the result in assay [4] was inactive.
For `CCOc1ccc(-n2cc(C(=O)Nc3cccc(C)n3)c3cc(OC)c(OC)cc3c2=O)cc1`, the result in assay [1], in assay [2], in assay [3] and in assay [4] was inactive.
For the compound `CCOc1ccccc1NC(=O)C1CCCN(S(=O)(=O)c2ccccc2)C1` (stereo not given), the outcome in assay [1], in assay [2], in assay [3] and in assay [4] was inactive.
